Assay results from PubChem BioAssay AID540347 (Broad Institute, 2011).
Active and inactive are the calls of the source.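 The calls were made as follows: active = viability loss with fitted half-maximal concentration at most ten times the top valid dose; inconclusive = flat fit with 30 to 70% inhibition, or poor fit; inactive = the rest, including rising signal.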

Columns and labels:
[1] = test system: SK-MEL-5 viability, CellTiter-Glo ATP luminescence, 24 h; experiment: ATP-based growth inhibition in SK-MEL-5 cells – cell-based, CellTiter-Glo luminescence, dry powder samples, orthogonal assay for MITF inhibitor project, dose response (AID 540347)
How it was run: (§1)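 System – SK-MEL-5 melanoma cell line · Measure – cell viability · Technique – CellTiter-Glo luminescence measuring cellular ATP · Doses – pin-transferred dose series · Medium – phenol red-free culture medium · Schedule – 24 h compound exposure, 37 °C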

[2] = as above; details: SK-MEL-5 viability, CellTiter-Glo ATP luminescence, 24 h; at 35 µM (top of the series)
How it was run: as §1

| SMILES | IC50 [1] | activity change, negative = inhibition [2] |
| --- | --- | --- |
| CCN1CCN(C2=C(NS(=O)(=O)c3ccc(Br)cc3)C(=O)c3ccccc3C2=O)CC1 | 33.5 µM | – |
| Cc1[nH]c2ccccc2c1C(=O)CCl | 27.7 µM | – |
| O=C(COc1ccccc1)N/N=C/c1ccc([N+](=O)[O-])o1 | 35.5 µM | – |
| CC1CCCCC1NC(=O)/C(C#N)=C/C=C/c1ccccc1[N+](=O)[O-] (stereo not given) | – | 9.93% (inactive) |
| Cc1ccc(C(O)(c2ccc(C)c(C)c2)C2CN3CCC2CC3)cc1C (stereo not given) | – | -2.1% (inactive) |
| CCN1c2ccccc2NC2N=C(OC)C(c3ccccc3)C21 (stereo not given) | 4.78 µM | – |
| Cc1ccc(C(C)C)c(OCc2nn(CC(=O)c3ccc(Cl)cc3)c3[n+]2CCCCC3)c1 | – | -4.44% (inactive) |
| CC1=NNC(=O)/C1=C\c1cn(-c2ccccc2)nc1-c1ccc(F)cc1 | 25.4 µM | – |
| Cc1oc(-c2ccc(Cl)cc2)nc1CN1CCC(C(=O)NCCCN2CCCC(C)C2)CC1 (stereo not given) | – | -12.1% (inactive) |
| CN(C)CCCNC(=O)/C(=C\c1ccc(-c2ccc(Br)cc2)o1)NC(=O)c1ccccc1 | 32 µM | – |
| CCN(CC)CCNC(=O)c1c(C)n(-c2ccccc2)c2cc(Br)c(OC)cc12 | – | -13.7% (inactive) |
| N=c1n(CCN2CCCC2)c2ccccc2n1CC(O)c1ccc(Cl)c(Cl)c1 (stereo not given) | 30.5 µM | – |
| CC(C)C(CCNC1CCN(C)CC1)c1ccc(Cl)cc1 (stereo not given) | 36.5 µM | – |
| O=C(Nc1ccc(-c2nc3ncccc3o2)cc1)c1ccc([N+](=O)[O-])o1 | – | 6.95% (inactive) |
| Cc1cc(C(C)(C)C)cc(C)c1Cn1c2[n+](c3ccc(C(F)(F)F)cc31)CCCCC2 | 27.1 µM | – |
| CCN1CCCC1CNC(=O)c1ccc2c(c1)NC(=O)/C(=C\c1ccc(C)cc1)S2 (stereo not given) | 29.1 µM | – |
| CC1CCN(CC(CS(=O)(=O)c2ccc([N+](=O)[O-])cc2)N2CCC(C)CC2)CC1 (stereo not given) | – | 3.72% (inactive) |
| CC1(C)CC(NC(=O)c2ccc(Cl)c(S(=O)(=O)N(Cc3ccccc3)c3ccccc3)c2)CC(C)(C)N1 | 29.2 µM | – |
| Cc1ccc(C(=O)N/N=C/c2ccc([N+](=O)[O-])s2)cc1 | – | -12.1% (inactive) |
| Cc1nc2ccccc2n1/N=C/c1ccc([N+](=O)[O-])s1 | 9.51 µM | – |
| COc1cc(/C=N/NC(N)=O)c(Br)cc1OCC(=O)Nc1ccccc1C | – | -15.2% (inactive) |
| COc1ccc(S(=O)(=O)N(C(C)=O)c2ccc(OC(C)=O)c3ccccc23)cc1[N+](=O)[O-] | 6.58 µM | – |
| COc1cc2c(cc1OC)C(c1ccccc1)N(C(=O)CCl)CC2 (stereo not given) | 28.4 µM | – |
| O=c1c(Cl)c2oc3ccccc3nc-2c2ccccc12 | 24.7 µM | – |
| C=CCNC1=C(Cl)C(=O)c2ccccc2C1=O | 14.3 µM | – |
